Assays:
[1] = biological target: T1, C-C chemokine receptor type 1 (Homo sapiens, UniProt P32246); assay: Inhibition of MIP-1-alpha-induced intracellular calcium mobilization in HEK293 cells expressing human CCR1 receptor; format: functional, cell-based
T1 sequence (P32246 whole entry): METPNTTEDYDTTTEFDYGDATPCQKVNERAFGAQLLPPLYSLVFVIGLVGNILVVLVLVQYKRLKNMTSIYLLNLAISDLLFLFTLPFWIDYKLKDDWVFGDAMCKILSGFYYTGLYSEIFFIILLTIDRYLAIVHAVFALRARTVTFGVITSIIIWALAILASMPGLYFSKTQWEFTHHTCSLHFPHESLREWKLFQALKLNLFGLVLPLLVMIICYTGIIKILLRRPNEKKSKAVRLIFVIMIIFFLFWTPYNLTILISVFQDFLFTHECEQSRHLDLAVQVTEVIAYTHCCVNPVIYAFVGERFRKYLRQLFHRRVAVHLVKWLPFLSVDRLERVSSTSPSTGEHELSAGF
Method in brief: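 HEK-293 cells overexpressing human CCR1 plated at 80 000 cells/well on poly-D-lysine, cultured one day, loaded with 4 μM Fluo-3 for 1 h at 37 °C in HBSS/Hepes with probenecid, then washed. Compound pretreatment 10 min at 37 °C, then 30 nM MIP-1α stimulation. FLIPR fluorescence read over 3 min at 37 °C. Six-concentration dose curves give IC50.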

[2] = biological target: T1, C-C chemokine receptor type 1; assay: Inhibition of [125I]-MIP-1 alpha binding to recombinant human C-C chemokine receptor type 1 expressed in HEK293 cells; format: cell-based
[3] = biological target: T2, C-C chemokine receptor type 1 (Homo sapiens) (UniProt P32246); assay: Inhibition of [125I]-MIP-1 alpha binding to recombinant human C-C chemokine receptor type 1 expressed in HEK293 cells at 10 uM concentration; format: cell-based
T2 sequence (whole entry): T1 sequence (P32246 whole entry)

[4] = biological target: T2, C-C chemokine receptor type 1 (Homo sapiens); assay: Inhibition of [125I]-MIP-1 alpha binding to recombinant human C-C chemokine receptor type 1 expressed in HEK293 cells at 3 uM concentration; format: cell-based

IC50 [1] [nM] | Ki [2] [nM] | inhibition [3] [%] | inhibition [4] [%] | SMILES
10900 | 92 | – | – | N#Cc1ccc(C2(O)CCN(CCCC(C#N)(c3ccccc3)c3ccccc3)CC2)cc1
3000 | 44 | – | – | N#CC1(CCCN2CCC(O)(c3ccc(F)cc3)CC2)c2ccccc2CSc2ccccc21 (stereo unspecified)
4800 | 130 | – | – | N#CC(CCCN1CCC(O)(c2ccc(Cl)cc2)CC1)(c1ccccc1)N1CCCCC1 (stereo unspecified)
7000 | 33 | – | – | CCOC(=O)C(C#N)(CCCN1CCC(O)(c2ccc(Cl)cc2)CC1)c1ccccc1 (stereo unspecified)
– | – | – | 0 | N#CC1(c2ccccc2)CCN(CCCC2(C#N)c3ccccc3CSc3ccccc32)CC1 (stereo unspecified)
– | – | 22 | – | N#CC(CCCN1CCC(O)(c2ccc(F)cc2)C1)(c1ccccc1)c1ccccc1 (stereo unspecified)
– | – | 0 | – | N#CC(CCCN1CCCC(O)(c2ccc(F)cc2)C1)(c1ccccc1)c1ccccc1 (stereo unspecified)
– | – | 30 | – | N#CC(CCCN1CCC(O)(c2ccc(-c3ccccc3)cc2)CC1)(c1ccccc1)c1ccccc1
– | – | 0 | – | N#CC(CCCN1CCC(O)(c2ccc(Cl)cc2)CC1)c1cccc(OCc2ccccc2)c1 (stereo unspecified)
– | – | 51 | – | N#CC(CCCN1CCC(O)(c2ccc(Cl)cc2)CC1)c1cccc2ccccc12 (stereo unspecified)
– | – | 46 | – | N#CC(CCCN1CCC(O)(c2ccc(Cl)cc2)CC1)c1ccccc1OCc1ccccc1 (stereo unspecified)
1600 | 78 | – | – | N#CC(CCCCN1CCC(O)(c2ccc(Cl)cc2)CC1)(c1ccccc1)c1ccccc1
7100 | 206 | – | – | N#CC(CCCN1CCC(O)(c2ccc(Cl)cc2)CC1)c1ccc2ccccc2c1 (stereo unspecified)
5800 | 98 | – | – | N#Cc1ccccc1C(C#N)CCCN1CCC(O)(c2ccc(Cl)cc2)CC1 (stereo unspecified)
1800 | 6 | – | – | C[N+]1(CCCC(c2ccccc2)c2ccccc2)CCC(O)(c2ccc(Cl)cc2)CC1 (stereo unspecified)
5600 | 99 | – | – | N#CC(CCCCCN1CCC(O)(c2ccc(Cl)cc2)CC1)(c1ccccc1)c1ccccc1
8300 | 51 | – | – | N#CC(CCCCl)(CCCN1CCC(O)(c2ccc(Cl)cc2)CC1)c1ccccc1 (stereo unspecified)
– | 53 | – | – | COC(=O)C(C#N)(CCCN1CCC(O)(c2ccc(Cl)cc2)CC1)c1ccccc1 (stereo unspecified)
– | 1160 | – | – | CN(C)c1ccc(C2(O)CCN(CCCC(C#N)(c3ccccc3)c3ccccc3)CC2)cc1
3300 | 32 | – | – | CN1C(=O)c2ccccc2C(C#N)(CCCN2CCC(O)(c3ccc(Cl)cc3)CC2)c2ccccc21 (stereo unspecified)
– | – | 25 | – | N#CC(CCCN1CCC(O)(c2ccc(Cl)cc2)CC1)c1ccccc1C(F)(F)F (stereo unspecified)
– | 906 | – | – | N#CC(CCCN1CCC(O)(c2ccccn2)CC1)(c1ccccc1)c1ccccc1
– | 4010 | – | – | CCCCC1(O)CCN(CCCC(C#N)(c2ccccc2)c2ccccc2)CC1
– | 206 | – | – | N#CC(CCCN1CCC(O)(c2cccnc2)CC1)(c1ccccc1)c1ccccc1
– | – | 33 | – | N#CC(CCCN1CCC(O)(c2ccc(N)cc2)CC1)(c1ccccc1)c1ccccc1
– | 54 | – | – | N#CC(CCCN1CCC(O)(c2ccc(Cl)cc2)CC1)c1ccccc1 (stereo unspecified)
3200 | 125 | – | – | N#CCC(C#N)(CCCN1CCC(O)(c2ccc(Cl)cc2)CC1)c1ccccc1 (stereo unspecified)
– | 234 | – | – | N#CC1(CCCN2CCC(O)(c3ccc(Cl)cc3)CC2)c2ccccc2Oc2ccccc21

The next lines start with the compound.

SMILES | IC50 [1] [nM] | Ki [2] [nM] | inhibition [3] [%] | inhibition [4] [%]
N#CC1(CCCN2CCC(O)(c3ccc(Cl)cc3)CC2)c2ccccc2COc2ccccc21 (stereo unspecified) | 7700 | 34 | – | –
N#CC1(CCCN2CCC(C(=O)O)(c3ccccc3)CC2)c2ccccc2Cc2ccccc21 | – | – | 15 | –
N#CC1(CCCN2CCC(O)(c3ccc(Cl)cc3)CC2)c2ccccc2CSc2ccccc21 (stereo unspecified) | 7000 | 24 | – | –
N#CC1(CCCN2CCC(O)(c3ccc(Cl)cc3)CC2)c2ccccc2CCc2ccccc21 | 7700 | 45 | – | –
N#CC(CCCN1CCC(O)(c2ccc(Cl)cc2)CC1)(c1ccccc1)c1ccccc1 [BERLEX COMPOUND] | 2500 | 52 | – | –
N#CC1(CCCN2CCC(c3ccccc3)CC2)c2ccccc2CSc2ccccc21 (stereo unspecified) | – | – | – | 19
N#CC(CCCN1CCC(O)(c2ccc(Cl)cc2)CC1)c1cccs1 (stereo unspecified) | 8400 | 128 | – | –
CC(=O)C1(c2ccccc2)CCN(CCCC2(C#N)c3ccccc3CSc3ccccc32)CC1 (stereo unspecified) | – | – | – | 0
OC1(c2ccc(Cl)cc2)CCN(CCCC(c2ccccc2)c2ccccc2)CC1 | 8700 | 116 | – | –
COC(=O)C1(c2ccccc2)CCN(CCCC2(C#N)c3ccccc3Cc3ccccc32)CC1 | – | – | 62 | –
N#CC1(CCCN2CCC(O)(c3ccc(Cl)cc3)CC2)c2ccccc2C=Cc2ccccc21 | 5300 | 56 | – | –
C[N+]1(CCCC(C#N)c2ccc3ccccc3c2)CCC(O)(c2ccc(Cl)cc2)CC1 (stereo unspecified) | 700 | 22 | – | –
N#CC(CCCN1CCC(O)(c2ccc(Cl)cc2)CC1)c1ccsc1 (stereo unspecified) | 9800 | 236 | – | –
N#CC1(CCCN2CCC(C(O)(c3ccccc3)c3ccccc3)CC2)c2ccccc2CSc2ccccc21 (stereo unspecified) | – | – | – | 0
N#CC1(CCCN2CCC(O)(c3ccccc3)CC2)c2ccccc2CSc2ccccc21 (stereo unspecified) | – | 203 | – | –
Cn1cccc1C(C#N)CCCN1CCC(O)(c2ccc(Cl)cc2)CC1 (stereo unspecified) | – | 429 | – | –
N#CC(CCCN1CCC(O)(c2ccc(Cl)cc2)CC1)c1cccc(O)c1 (stereo unspecified) | 9000 | 156 | – | –
N#CC(CCN1CCC(O)(c2ccc(Cl)cc2)CC1)(c1ccccc1)c1ccccc1 | 400 | 4060 | – | –
COc1ccc(C(C#N)CCCN2CCC(O)(c3ccc(Cl)cc3)CC2)cc1Br (stereo unspecified) | 1900 | 74 | – | –

From ChEMBL document CHEMBL1132282, “Discovery of novel non-peptide CCR1 receptor antagonists” (J Med Chem, 1999)
